# Laboratory results reported in ChEMBL document CHEMBL1151238, “New stilbene derivatives from Calligonum leucocladum” (2004).
# Assays:
# Type in all cases: functional
# Staphylococcus aureus [1] = experiment: Antimicrobial activity against methicillin-resistant Staphylococcus aureus 2 after 24 hrs
# Summary of the method: (§1)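 Overnight 37 °C Mueller-Hinton broth cultures of clinical isolates or strain COL were diluted in 0.85% NaCl and spotted by inoculator at about 10⁶ cfu/mL. Plates were held 37 °C for 24 h. MIC was taken as the lowest concentration giving complete growth inhibition.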
# Staphylococcus aureus [2] = experiment: Antimicrobial activity against methicillin-resistant Staphylococcus aureus 4 after 24 hrs; summary of the method: as §1
# Staphylococcus aureus [3] = experiment: Antimicrobial activity against methicillin-resistant Staphylococcus aureus 5 after 24 hrs; summary of the method: as §1
# [4] = DPPH radical scavenging activity assessed as ratio of absorbance at 20 uM relative to L-cysteine
# Summary of the method: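 Test compound at 20 μM in ethanolic solution, mixed with ethanol, 50 mM MES buffer (pH 5.5) and 0.5 mM DPPH in ethanol. Decrease in absorbance at 517 nm read after 30 min. L-Cysteine served as reference. Value given as the ratio of absorbance between L-cysteine and test compound.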
# Staphylococcus aureus [5] = experiment: Antimicrobial activity against methicillin-resistant Staphylococcus aureus COL after 24 hrs; summary of the method: as §1
# Staphylococcus aureus [6] = experiment: Antimicrobial activity against methicillin-resistant Staphylococcus aureus 8 after 24 hrs; summary of the method: as §1
# Staphylococcus aureus [7] = experiment: Antimicrobial activity against methicillin-resistant Staphylococcus aureus 1 after 24 hrs; summary of the method: as §1
# Staphylococcus aureus [8] = experiment: Antimicrobial activity against methicillin-resistant Staphylococcus aureus 12 after 24 hrs; summary of the method: as §1
compound,measurement,setting,value
O=C(OC[C@H]1O[C@@H](Oc2cc(O)cc(/C=C/c3ccc(O)cc3)c2)[C@H](O)[C@@H](O)[C@@H]1O)c1cc(O)c(O)c(O)c1,MIC,Staphylococcus aureus [1],125 µg/mL
same,MIC,Staphylococcus aureus [2],125 µg/mL
same,MIC,Staphylococcus aureus [3],> 250 µg/mL
same,Ratio,[4],1.3
same,MIC,Staphylococcus aureus [5],> 250 µg/mL
same,MIC,Staphylococcus aureus [6],125 µg/mL
same,MIC,Staphylococcus aureus [7],125 µg/mL
same,MIC,Staphylococcus aureus [8],250 µg/mL
CC(=O)O[C@@H]1CO[C@@H](Oc2cc(O)cc(/C=C/c3ccc(O)cc3)c2)[C@H](O)[C@H]1O,Ratio,[4],0.2
OC[C@H]1O[C@@H](Oc2cc(O)cc(/C=C/c3ccc(O)cc3)c2)[C@H](O)[C@@H](O)[C@@H]1O,Ratio,[4],0.54
OC[C@H]1O[C@@H](Oc2cc(O)cc(/C=C/c3ccccc3)c2)[C@H](O)[C@@H](O)[C@@H]1O,Ratio,[4],0.14
Oc1ccc(/C=C/c2cc(O)cc(O[C@@H]3OC[C@@H](O)[C@H](O)[C@H]3O)c2)cc1,Ratio,[4],0.42
Cc1onc(-c2ccccc2)c1C(=O)N[C@@H]1C(=O)N2[C@@H]1SC(C)(C)[C@@H]2C(=O)O [OXACILLIN],MIC,Staphylococcus aureus [1],256 µg/mL
same,MIC,Staphylococcus aureus [2],256 µg/mL
same,MIC,Staphylococcus aureus [3],256 µg/mL
same,MIC,Staphylococcus aureus [5],512 µg/mL
same,MIC,Staphylococcus aureus [6],256 µg/mL
same,MIC,Staphylococcus aureus [7],512 µg/mL
same,MIC,Staphylococcus aureus [8],512 µg/mL
Oc1cc(O)cc(/C=C/c2ccccc2)c1 [PINOSYLVIN],MIC,Staphylococcus aureus [1],> 250 µg/mL
same,MIC,Staphylococcus aureus [2],> 250 µg/mL
same,MIC,Staphylococcus aureus [3],125 µg/mL
same,Ratio,[4],0.52
same,MIC,Staphylococcus aureus [5],125 µg/mL
same,MIC,Staphylococcus aureus [6],> 250 µg/mL
same,MIC,Staphylococcus aureus [7],> 250 µg/mL
same,MIC,Staphylococcus aureus [8],> 250 µg/mL
Oc1ccc(/C=C/c2cc(O)cc(O)c2)cc1 [RESVERATROL],MIC,Staphylococcus aureus [1],> 250 µg/mL
same,MIC,Staphylococcus aureus [2],> 250 µg/mL
same,MIC,Staphylococcus aureus [3],> 250 µg/mL
same,Ratio,[4],1.77
same,MIC,Staphylococcus aureus [5],> 250 µg/mL
same,MIC,Staphylococcus aureus [6],> 250 µg/mL
same,MIC,Staphylococcus aureus [7],> 250 µg/mL
same,MIC,Staphylococcus aureus [8],> 250 µg/mL
